Reference: ChEMBL document CHEMBL3124818, “Synthesis and antimicrobial evaluation of amide derivatives of benzodifuran-2-carboxylic acid” (2014)
Values after ≈ are worked out from the molar mass of the structure shown.

Legend:
Format in all cases: functional
Staphylococcus aureus = test: Antibacterial activity against Staphylococcus aureus by broth dilution method
Outline: (§1)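 Broth dilution screen. Compounds tested at 40 μg to 600 μg. MIC was read as the lowest concentration preventing visible growth. Solvent controls were included. Ciprofloxacin (antibacterial) and fluconazole (antifungal) were run under similar conditions as reference drugs.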

Escherichia coli = test: Antibacterial activity against Escherichia coli by broth dilution method; outline: as §1
Pseudomonas aeruginosa = test: Antibacterial activity against Pseudomonas aeruginosa by broth dilution method; outline: as §1
Candida albicans = test: Antifungal activity against Candida albicans by broth dilution method; outline: as §1
Bacillus subtilis = test: Antibacterial activity against Bacillus subtilis by broth dilution method; outline: as §1

SMILES	MIC (Staphylococcus aureus) [µg/mL]	MIC (Escherichia coli) [µg/mL]	MIC (Pseudomonas aeruginosa) [µg/mL]	MIC (Candida albicans) [µg/mL]	MIC (Bacillus subtilis) [µg/mL]
Cc1coc2cc3oc(C(=O)Nc4ccc(C(=O)O)cc4)c(C)c3cc12	600 (≈ 1720 µM)	400 (≈ 1150 µM)	600 (≈ 1720 µM)	600 (≈ 1720 µM)	160 (≈ 458 µM)
COc1ccc(NC(=O)c2oc3cc4occ(C)c4cc3c2C)cc1	160 (≈ 477 µM)	≥ 600	≥ 600	≥ 600	400 (≈ 1190 µM)
O=C(O)c1cn(C2CC2)c2cc(N3CCNCC3)c(F)cc2c1=O [CIPROFLOXACIN]	5 (≈ 15.1 µM)	15 (≈ 45.3 µM)	7.5 (≈ 22.6 µM)		2 (≈ 6.04 µM)
Cc1coc2cc3oc(C(=O)N4CCOCC4)c(C)c3cc12	400 (≈ 1340 µM)	600 (≈ 2000 µM)	≥ 600	≥ 600	200 (≈ 668 µM)
Cc1coc2cc3oc(C(=O)Nc4ccc(O)cc4)c(C)c3cc12	600 (≈ 1870 µM)	600 (≈ 1870 µM)	≥ 600	≥ 600	200 (≈ 622 µM)
Cc1coc2cc3oc(C(=O)N4CCc5ccccc5C4)c(C)c3cc12	400 (≈ 1160 µM)	≥ 600	≥ 600	600 (≈ 1740 µM)	160 (≈ 463 µM)
CCN(CC)C(=O)c1oc2cc3occ(C)c3cc2c1C	160 (≈ 561 µM)	400 (≈ 1400 µM)	600 (≈ 2100 µM)	600 (≈ 2100 µM)	400 (≈ 1400 µM)
Cc1coc2cc3oc(C(=O)N4CCCCC4)c(C)c3cc12	400 (≈ 1350 µM)	600 (≈ 2020 µM)	≥ 600	≥ 600	200 (≈ 673 µM)
OC(Cn1cncn1)(Cn1cncn1)c1ccc(F)cc1F [FLUCONAZOLE]				5 (≈ 16.3 µM)	
Cc1ccc(NC(=O)c2oc3cc4occ(C)c4cc3c2C)cc1	200 (≈ 626 µM)	≥ 600	≥ 600	≥ 600	200 (≈ 626 µM)
Cc1coc2cc3oc(C(=O)N4CCCC4)c(C)c3cc12	160 (≈ 565 µM)	400 (≈ 1410 µM)	≥ 600	600 (≈ 2120 µM)	400 (≈ 1410 µM)
Cc1coc2cc3oc(C(=O)Nc4ccccc4)c(C)c3cc12	600 (≈ 1970 µM)	600 (≈ 1970 µM)	600 (≈ 1970 µM)	600 (≈ 1970 µM)	400 (≈ 1310 µM)
Cc1coc2cc3oc(C(=O)Nc4ccc(Cl)cc4)c(C)c3cc12	400 (≈ 1180 µM)	200 (≈ 589 µM)	≥ 600	≥ 600	200 (≈ 589 µM)
